Drawing on ChEMBL document CHEMBL3046214, “Friedelane triterpenes from Celastrus vulcanicola as photosynthetic inhibitors” (J Agric Food Chem, 2010), this text covers inhibition, Activity and IC50 for five molecules.

Test [1] has as its system Spinacia oleracea. Description: Inhibition of photophosphorylation in Spinacia oleracea (spinach) leaves chloroplasts by titrimetry. Type of test: functional. Particulars: for IC50: read-out: I50. A digest of the protocol:
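Intact spinach chloroplasts (20 μg Chl/mL) were osmotically broken in 3 mL of weakly buffered medium: 100 mM sorbitol, 10 mM KCl, 5 mM MgCl2, 0.5 mM KCN, 1 mM tricine-KOH pH 8.0, 50 μM MV and 1 mM ADP. ATP synthesis was taken from the medium alkalization rate in the linear part of illumination, calibrated by HCl back-titration, as μmol ATP (mg Chl)-1 h-1. I50 was obtained from concentration-activity plots; three replicates.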

Test [2] has as its system Spinacia oleracea. Nature of the test: Increase in Magnesium-transporting ATPase activity in Spinacia oleracea (spinach) leaves chloroplasts thylakoids at 3 mM. An outline of the steps:
(§1)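 Spinach chloroplasts were isolated in 350 mM sorbitol, 5 mM ascorbate, 20 mM MES pH 6.5, centrifuged at 3000g for 60 s, washed, and resuspended in 35 mM HEPES pH 7.6. Light-triggered Mg2+-ATPase activity of thylakoid membranes was measured as released inorganic phosphate. Ammonium chloride served as positive control.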

In test [3] the test system is Spinacia oleracea. Description: Increase in Magnesium-transporting ATPase activity in Spinacia oleracea (spinach) leaves chloroplasts thylakoids at 2 mM. An outline of the steps: as §1
The test system of test [4] is Spinacia oleracea. Nature of the test: Increase in Magnesium-transporting ATPase activity in Spinacia oleracea (spinach) leaves chloroplasts thylakoids at 1 mM. A digest of the protocol: as §1
The test system of test [5] is Lolium perenne. Nature of the test: Inhibition of photosynthetic efficiency in Lolium perenne (perennial ryegrass) assessed as effect on OJIP transients at 200 uM measured 72 hr post compound application. Type of test: functional, organism-based. An outline of the steps: (§2)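 Greenhouse L. perenne sprayed 18 days after emergence (20 mM DMSO stock diluted into 0.05% Tween-20; vehicle-sprayed controls). Leaves dark-adapted 15 min, then excited with 3000 μmol photons m-2 s-1 red light (650 nm) from three LEDs. OJIP transients recorded at room temperature with a Handy PEA. PI(abs) and other parameters are shown on radar plots normalized to control.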

The subject of test [6] is Lolium perenne. Nature of the test: Effect on photosynthetic efficiency in Lolium perenne (perennial ryegrass) assessed as increase in OJIP transients at 100 uM measured 72 hr post compound application. Type of test: functional. A digest of the protocol:
as §2

Test [7] deals with Lolium perenne. Description: Inhibition of photosynthetic efficiency in Lolium perenne (perennial ryegrass) at 200 uM measured 24 to 72 hr post compound application. Format: functional. A digest of the protocol: as §2
Test [8] deals with Lolium perenne. Nature of the test: Inhibition of photosynthetic efficiency in Lolium perenne (perennial ryegrass) assessed as effect on OJIP transients at 100 uM measured 24 to 48 hr post compound application. Format: functional, organism-based. A digest of the protocol: as §2
The subject of test [9] is Spinacia oleracea. Description: Effect on photosynthesis efficiency in Spinacia oleracea (spinach) leaves freshly lysed chloroplasts assessed as change in chlorophyll a fluorescence at 150 to 450 uM. Type of test: functional. An outline of the steps:
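Freshly lysed spinach thylakoids (20 μg Chl) were placed on filter paper with a dot-blot apparatus and dipped in 3 mL basal electron transport medium without MV, containing compound. After 5 min dark adaptation, fluorescence was excited with 3000 μmol m-2 s-1 650 nm LED light (2 s pulse) at room temperature. Wt = (Ft−F0)/(FJ−F0), difference from control used for K-band; five replicates.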

The test system of test [10] is Spinacia oleracea. Description: Increase in Magnesium-transporting ATPase activity in Spinacia oleracea (spinach) leaves chloroplasts thylakoids at 200 uM. An outline of the steps:
as §1

For test [11], the system named is Spinacia oleracea. Description: Increase in Magnesium-transporting ATPase activity in Spinacia oleracea (spinach) leaves chloroplasts thylakoids at 300 uM. A digest of the protocol:
as §1

For test [12], the system named is Spinacia oleracea. Nature of the test: Inhibition of uncoupled electron transport from water to MV in Spinacia oleracea (spinach) leaves chloroplasts at 50 to 300 uM using Clark type electrode system based method. Format: functional, organism-based. An outline of the steps:
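Water-to-MV electron transport measured with a Clark electrode in the basal medium (20 μg Chl/mL, 50 μM MV, 15 mM tricine-KOH pH 8.0, 1 min illumination), with 6 mM NH4Cl added as uncoupler.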

Test [13] has as its system Spinacia oleracea. Description: Inhibition of basal electron transport from water to MV in Spinacia oleracea (spinach) leaves chloroplasts at 50 to 300 uM using Clark type electrode system based method. Type of test: functional, organism-based.
The test system of test [14] is Spinacia oleracea. Description: Inhibition of phosphorylating noncyclic electron transport from water to MV in Spinacia oleracea (spinach) leaves chloroplasts at 50 to 300 uM using Clark type electrode system based method. Type of test: functional. A digest of the protocol: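 Clark-electrode measurement of water-to-MV electron flow in the basal medium (sorbitol, KCl, MgCl2, 0.5 mM KCN, 50 μM MV, 15 mM tricine-KOH pH 8.0; 20 μg Chl/mL; 1 min light), with 1 mM ADP and 3 mM KH2PO4 added.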

The test system of test [15] is Spinacia oleracea. Nature of the test: Increase in Magnesium-transporting ATPase activity in Spinacia oleracea (spinach) leaves chloroplasts thylakoids at 100 uM. An outline of the steps:
as §1

Test [16] deals with Physalis ixocarpa. Description: Effect on biomass production in Physalis ixocarpa assessed as plant dry weight at 200 uM measured 14 days post compound application relative to untreated control. Type of test: functional. An outline of the steps: (§3)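 Greenhouse-grown plants (pots, watered daily, 25 to 30 °C) of similar size, sprayed at 15 (P. ixocarpa) or 18 (L. perenne) days after emergence. Compound taken from a 20 mM DMSO stock into aqueous 0.05% w/v Tween-20; controls were sprayed with water containing the same DMSO and Tween-20. Plants harvested at ground level, oven-dried at 65 °C to constant weight, then weighed.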

Test [17] deals with Physalis ixocarpa. Nature of the test: Effect on biomass production in Physalis ixocarpa assessed as plant dry weight at 100 uM measured 14 days post compound application relative to untreated control. Format: functional. A digest of the protocol:
as §3

The subject of test [18] is Lolium perenne. Description: Effect on biomass production in Lolium perenne (perennial ryegrass) assessed as plant dry weight at 100 uM measured 14 days post compound application relative to untreated control. Format: functional. An outline of the steps: as §3
For test [19], the system named is Lolium perenne. Nature of the test: Effect on biomass production in Lolium perenne (perennial ryegrass) assessed as plant dry weight at 200 uM measured 14 days post compound application relative to untreated control. Format: functional. An outline of the steps:
as §3

Test [20] concerns Physalis ixocarpa. Nature of the test: Inhibition of photosynthetic efficiency in Physalis ixocarpa intact leaves assessed as increase in chlorophyll a fluorescence transients at 100 uM measured 72 hr post compound application. Format: functional, organism-based. A digest of the protocol: (§4)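 P. ixocarpa plants sprayed 15 days after emergence (greenhouse, 25-30 °C; 20 mM DMSO stock diluted into 0.05% Tween-20; vehicle-sprayed controls). Leaves dark-adapted 15 min, then excited with 650 nm red LED light at 3000 μmol photons m-2 s-1. Chl a OJIP transients recorded with a Handy PEA at room temperature. PI(abs) is normalized to control; K-, J- and I-bands come from variable fluorescence difference curves; five replicates.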

For test [21], the system named is Physalis ixocarpa. Nature of the test: Inhibition of photosynthetic efficiency in Physalis ixocarpa intact leaves assessed as reduction in PI(abs) level at 200 uM measured 48 hr post compound application. Type of test: functional. An outline of the steps: as §4
Test [22] deals with Physalis ixocarpa. Description: Inhibition of photosynthetic efficiency in Physalis ixocarpa intact leaves assessed as reduction in chlorophyll a fluorescence transients at 200 uM measured 48 hr post compound application. Format: functional. A digest of the protocol:
as §4

Test [23] has as its system Physalis ixocarpa. Description: Inhibition of photosynthetic efficiency in Physalis ixocarpa intact leaves assessed as increase in chlorophyll a fluorescence transients at 100 uM measured 48 hr post compound application. Type of test: functional. Set-up: scale not given: the % may be the effect or the level left. An outline of the steps: as §4
The subject of test [24] is Physalis ixocarpa. Description: Inhibition of photosynthetic efficiency in Physalis ixocarpa intact leaves assessed as reduction in PI(abs) level at 100 uM measured 48 hr post compound application. Type of test: functional. An outline of the steps:
as §4

The subject of test [25] is Physalis ixocarpa. Nature of the test: Inhibition of photosynthetic efficiency in Physalis ixocarpa intact leaves assessed as effect on OJIP transients at 100 uM measured 24 hr post compound application. Type of test: functional, organism-based. A digest of the protocol: as §4
For test [26], the system named is Lolium perenne. Description: Effect on photosynthetic efficiency in Lolium perenne (perennial ryegrass) assessed as increase in PI(abs) transients at 100 uM measured 72 hr post compound application. Format: functional. An outline of the steps:
as §2

One may read the inhibition as the share of the control response that was lost under treatment.

Activity calls are given as the source filed them. The calls are words filed in the database; no cut-off is given here.

On to `C[C@H]1C(=O)CC[C@@H]2[C@]1(C)CC[C@H]1[C@@]2(C)CC[C@@]2(C)[C@@H]3C[C@](C)(CO)CC[C@]3(C)CC[C@]12C`, for which the inhibition entry in the test on Spinacia oleracea [1] was “inactive”.
As to `Cl.N`, the Activity amounted to 234% in the test with Spinacia oleracea [2], 252% in the test on Spinacia oleracea [3] and 128% in the test on Spinacia oleracea [4].
`C[C@H]1[C@@H](O)CC[C@@H]2[C@]1(C)CC[C@H]1[C@@]2(C)CC[C@@]2(C)[C@@H]3CC(C)(C)CC[C@]3(C)CC[C@]12C` [EPIFRIEDELINOL]: the inhibition result in the test with Lolium perenne [5], with Lolium perenne [8], in the test with Spinacia oleracea [12], with Spinacia oleracea [13], in the test on Spinacia oleracea [14] and in the test with Physalis ixocarpa [25] was “inactive” each time. Further, the Activity in the test on Lolium perenne [6] amounted to 20%; in the test with Spinacia oleracea [10] it was 112%; in the test on Spinacia oleracea [11], 123%; in the test with Spinacia oleracea [15], 110%; in the test on Physalis ixocarpa [16] it was 101.3%; in the test on Physalis ixocarpa [17], 23.2%. Besides, the Activity with Lolium perenne [18] stood at 79.6%; with Lolium perenne [19], 91.2%; in the test on Physalis ixocarpa [23], 10%; in the test on Lolium perenne [26], 10%. In addition, the inhibition at 200 µM in the test on Lolium perenne [7] was determined as 12%; with Physalis ixocarpa [21] it was 15%; with Physalis ixocarpa [22], 10%. In addition, the outcome with Spinacia oleracea [9] and with Physalis ixocarpa [20] was Active. The IC50 with Spinacia oleracea [1] was found to be 82 µM. Besides, in the test with Physalis ixocarpa [24], the inhibition at 100 µM is 40%.
With `C[C@H]1C(=O)CC[C@@H]2[C@]1(C)CC[C@H]1[C@@]2(C)CC[C@@]2(C)[C@@H]3CC(C)(C)CC[C@]3(C)CC[C@]12C` [FRIEDELINE], the IC50 with Spinacia oleracea [1] stood at 182 µM.
For `C[C@H]1C(=O)CC[C@@H]2[C@]1(C)CC[C@H]1[C@@]2(C)CC[C@@]2(C)[C@@H]3C[C@](C)(C(=O)O)CC[C@]3(C)CC[C@]12C` [MAYTENOIC ACID], in the test with Spinacia oleracea [1], the IC50 stood at 269 µM.
